Consider 68 compounds from PubChem BioAssay AID2648 (Johns Hopkins Ion Channel Center, 2010).

The structures appear in SMILES notation. Hit rate of the full screen: of about 310,000 compounds, about 1,100 (0.35%) were called active.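 The calls were made as follows: active = fluorescence ratio B-score, a plate-corrected score, at least three library SD, with initial intensity B-score within 5 SD; inactive = the rest.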 Shown is part of a subset that was picked to be rich in actives.

Chain of Potassium voltage-gated channel subfamily KQT member 1 (Homo sapiens) (P51787 whole entry, looked up): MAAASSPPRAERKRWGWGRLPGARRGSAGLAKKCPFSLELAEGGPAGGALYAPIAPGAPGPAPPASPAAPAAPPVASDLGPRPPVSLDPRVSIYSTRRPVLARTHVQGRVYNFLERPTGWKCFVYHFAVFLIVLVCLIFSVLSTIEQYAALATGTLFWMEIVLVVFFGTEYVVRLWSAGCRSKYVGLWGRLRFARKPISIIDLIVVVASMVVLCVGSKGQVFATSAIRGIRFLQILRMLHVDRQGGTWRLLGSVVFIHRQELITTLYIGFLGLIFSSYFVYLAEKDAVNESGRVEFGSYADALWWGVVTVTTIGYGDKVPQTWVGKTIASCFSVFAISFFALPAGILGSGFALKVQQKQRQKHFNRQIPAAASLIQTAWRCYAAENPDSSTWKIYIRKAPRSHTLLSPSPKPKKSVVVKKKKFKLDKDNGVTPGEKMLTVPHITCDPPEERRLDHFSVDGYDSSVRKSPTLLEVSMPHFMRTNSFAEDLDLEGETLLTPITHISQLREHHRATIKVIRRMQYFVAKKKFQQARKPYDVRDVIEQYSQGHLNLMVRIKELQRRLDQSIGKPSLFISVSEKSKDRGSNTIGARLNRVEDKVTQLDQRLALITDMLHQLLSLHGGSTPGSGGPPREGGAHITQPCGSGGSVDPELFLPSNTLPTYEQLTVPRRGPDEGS

The target in the test is Potassium voltage-gated channel subfamily KQT member 1 (Homo sapiens) (UniProt P51787). The test can be described thus: potentiators or activators of KCNQ1 channel, primary screen, cell-based, thallium flux, high-throughput (AID 2648). The note with it: CHO-K1 KCNQ1, thallium flux FluxOR fluorescence, at 10 µM; stronger effect = higher value. The procedure, abridged:
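Material: CHO-K1 cells stably expressing KCNQ1. Medium: assay buffer for compound exposure, DMSO matched across wells. Reagent: K+/Tl+ depolarizing stimulus. Compound dosing: single-concentration screen. Times: 37 °C overnight plating, 90-min dark dye load, 20-min compound pretreatment. Technique: FluxOR Tl+ flux fluorescence.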
With `O=S(=O)(Nc1cccc(-c2ccc(N3CCOCC3)nn2)c1)c1ccc(Cl)c(Cl)c1`, the B-score result was “inactive”.

As to `COc1ccc(CC(=O)n2nc(-c3cccnc3)nc2N)cc1`, the B-score entry was “inactive”.

In the case of `O=c1c(-c2cccc(Cl)c2)c[nH]n1-c1ccccc1`, the B-score entry was “inactive”.

`O=C(NC1CCCCC1)c1ccc(-c2ccc(Cl)cc2)o1`: the B-score entry is “inactive”.

Turning to `Cc1ccc2sc(N(CCN(C)C)C(=O)/C=C/c3cccs3)nc2c1C`, the B-score entry is “inactive”.

In the case of `Cc1ccc(CNC(=O)[C@@H](NC(=O)Cc2ccccc2)C(C)C)cc1`, the B-score entry was “inactive”.

As for `CC(=O)NS(=O)(=O)c1ccc(NC(=O)/C=C/c2ccccc2Cl)cc1`, the B-score entry is “inactive”.

Take `COCCNC(=O)CSc1nc2sccc2c(=O)n1-c1ccccc1`: the B-score entry was “inactive”.

For `O=C(Nc1ccc2ccccc2c1)/C(=C/c1cccc(Br)c1)NC(=O)c1ccco1`, the B-score result is “inactive”.

For `Cc1cccc(-c2nc3ccccc3c(=O)n2NC(=O)Cc2ccc(Cl)cc2)c1`, the B-score entry was “inactive”.

`COC(=O)C1CCN(C(=O)c2ccc3oc(Cc4ccc(Cl)cc4)nc3c2)CC1`: the B-score result is “inactive”.

For the compound `Cc1cccc(NC(=S)NC(=O)c2ccc(Br)o2)c1`, the B-score was 25 (active).

As for `CCO[C@H]1OC(C(=O)Nc2ccccc2)=C[C@@H](C2CC2)[C@@H]1CCCO`, the B-score result is “inactive”.

As for `Cc1cccc(NC(=O)c2cccnc2Cl)n1`, the B-score result is “inactive”.

`CC(C)COC(=O)C1C2C=CC3(CN(C(C)c4ccc(Br)cc4)C(=O)C13)O2` (stereo not drawn): the B-score entry is “inactive”.

`CCCCC(=O)Nc1ccc2c(c1)C(=O)NC2=O`: the B-score result is “inactive”.

For `COc1cccc2sc(N(CCCN(C)C)C(=O)C(c3ccccc3)c3ccccc3)nc12`, the B-score result was “inactive”.

For the compound `COP1(=O)C[C@@H](O)[C@@H](O)[C@@H](COCc2ccccc2)O1` (stereo partly drawn), the B-score result was “inactive”.

In the case of `CC(=O)Nc1ccc(S(=O)(=O)N2CCC(C(=O)NC3CC3)CC2)cc1`, the B-score result is “inactive”.

Consider `CCCc1ccc(OCC(=O)NNC(=S)NC(=O)c2ccco2)cc1`, for which the B-score is 10 (active).

With `Cc1ccc(OS(=O)(=O)c2ccc(-c3csc(C)n3)s2)c(C)c1`, the B-score entry was “inactive”.

As for `COC(=O)Cn1c2ccc(C)cc2c2nc(C)sc21`, the B-score entry is “inactive”.

Regarding `Cc1ccc(O)c(NC(=S)NC(=O)COc2ccc(Br)cc2)c1`, the B-score is 8 (active).

On to `COc1cccc2cc(C(=O)NCc3ccc(C)cc3)c(=N)oc12`, for which the B-score result is “inactive”.

On to `O=C1/C(=C\Nc2ccccc2)CCN1c1ncccn1`, for which the B-score result is “inactive”.

`O=C(c1ccc(F)cc1)c1cn(Cc2ccc(F)cc2)c2cc3c(cc2c1=O)OCCO3`: the B-score entry is “inactive”.

As to `CCCCNC(=O)CCn1c(=S)[nH]c2cc3c(cc2c1=O)OCO3`, the B-score entry was “inactive”.

On to `CCOc1ccc(N=C2NC(=O)S/C2=C\c2ccc(O)cc2)cc1`, for which the B-score entry was “inactive”.

Turning to `COc1ccc(OC)c(CCNC(=O)c2nn(C)c3c2CS(=O)(=O)c2ccccc2-3)c1`, the B-score result is “inactive”.

Take `CC(C)NC(=O)C(c1ccc(F)cc1)N(C(=O)CCC(=O)Nc1ccccn1)c1ccccc1F` (stereo not drawn): the B-score entry was “inactive”.

As to `CCOc1ccc(Br)cc1S(=O)(=O)Nc1cccc(S(=O)(=O)N(CC)CC)c1`, the B-score result was “inactive”.

On to `CCOC(=O)c1c(C)nn(-c2ncccc2NC(=O)CCC(=O)O)c1C`, for which the B-score entry was “inactive”.

`O=C(Oc1ccc(Br)cc1)c1cccnc1`: the B-score entry was “inactive”.

Regarding `COc1ccc(C(=O)NNC(=S)NC(=O)c2ccccc2)cc1`, the B-score is 10 (active).

In the case of `COc1cc2ccccc2cc1C(=O)N(CCN(C)C)c1nc2c(F)cccc2s1`, the B-score entry is “inactive”.

Take `COc1cccc(NC(=S)NC(=O)c2c(Cl)c(C)nn2C)c1`: the B-score is 8 (active).

For the compound `Cc1ccc(NC2CCCN(C(=O)CCC3(C)CC3)C2)cc1C` (stereo not drawn), the B-score result was “inactive”.

Take `CCCOc1ccc(C(=O)C(CCC(CNCC)C(=O)c2ccc(OCCC)cc2)CNCC)cc1` (stereo not drawn): the B-score result was “inactive”.

As to `CCNC(=S)Nc1ccc(OC(F)(F)F)cc1`, the B-score result is “inactive”.

As for `Oc1c(Cl)cc(Cl)cc1/C=N/c1ncn[nH]1`, the B-score is 9 (active).

For the compound `Cc1cc(C)nc(N2CCC(C(=O)Nc3ccc4c(c3)OCCO4)CC2)n1`, the B-score entry is “inactive”.

Consider `COc1cc(Br)cc(/C=N/c2ncn[nH]2)c1O`, for which the B-score was 12 (active).

`CC(C)Cc1nc(Nc2ccc(S(=O)(=O)N3CCCC3)cc2)c2nnn(Cc3ccccc3)c2n1`: the B-score entry was “inactive”.

Turning to `COC(=O)c1ccccc1NC(=O)C1CCN(S(=O)(=O)c2cc(OC)ccc2OC)CC1`, the B-score entry is “inactive”.

Consider `O=C(c1cccs1)n1nc(NCc2ccccc2)nc1NCc1ccccc1`, for which the B-score result was “inactive”.

On to `CN(CC(=O)Nc1ccccc1C(F)(F)F)C(=O)Cc1ccccc1F`, for which the B-score entry was “inactive”.

With `COc1cccc(NC(=S)NCc2ccccn2)c1`, the B-score result was “inactive”.

For `CCC1(C)Cc2c(sc3[nH]c(=S)n(Cc4ccccc4)c(=O)c23)CO1` (stereo not drawn), the B-score was 57 (active).

`N#Cc1nc(N)nc(N(c2ccccc2)c2ccccc2)n1`: the B-score result was “inactive”.

On to `Cc1cccc(C(=O)NC(=S)N(C)C2CCCCC2)c1`, for which the B-score was 16 (active).

As for `Cc1[nH][nH]c(=O)c1C(c1ccc(-c2ccc(Cl)cc2)o1)c1c(C)[nH][nH]c1=O`, the B-score was 25 (active).

Consider `CCn1c(O)c(N=NC(=O)c2cccc(S(=O)(=O)N3CCCCC3)c2)c2ccccc21`, for which the B-score result is “inactive”.

Turning to `C/C(=N\NC(=S)Nc1ccc(C)cc1)c1cc2ccccc2o1`, the B-score was 28 (active).

For `O=C(NCCN1CCOCC1)[C@H](Cc1ccccc1)N1C(=O)c2ccccc2C1=O`, the B-score is 11 (active).

With `CCOc1cc(C)c(S(=O)(=O)NCc2ccccn2)cc1C`, the B-score entry is “inactive”.

Take `COc1ccc(C(=O)C2CCCN(C(=O)c3cnsn3)C2)c(C)c1` (stereo not drawn): the B-score result was “inactive”.

Consider `CN(c1ccccn1)c1ncnc2[nH]ncc12`, for which the B-score entry was “inactive”.

As to `CCCc1noc2c1/C(=N\O)CCC2`, the B-score result is “inactive”.

Turning to `Cc1ccn2c(=O)c(C(=O)NCCC3=CCCCC3)c(O)nc2c1`, the B-score result is “inactive”.

On to `[O-][n+]1c2c(nn1-c1ccc(Cl)c(Cl)c1)-c1nonc1CC2`, for which the B-score entry was “inactive”.

In the case of `OC(CNC1CCCC1)COc1ccc(F)cc1` (stereo not drawn), the B-score result was “inactive”.

Regarding `CCC1(C)Cc2c(sc3nc(SC)[nH]c(=O)c23)CO1` (stereo not drawn), the B-score entry is “inactive”.

In the case of `CCCC(=O)n1nc(-c2ccccc2)nc1N`, the B-score was 20 (active).

For the compound `Cc1cccc(C(=O)Nc2ccc(C(=O)/C=C/c3cccs3)cc2)c1`, the B-score entry is “inactive”.

As to `CCc1ccc(NC(=O)COC(=O)c2cccs2)cc1`, the B-score entry is “inactive”.

For the compound `O=c1/c(=C/c2ccc(CNS(=O)(=O)c3ccccc3)o2)sc2n1CCN=2`, the B-score result was “inactive”.

As for `CCOc1ccc(N(CC)S(=O)(=O)c2cccc3nsnc23)cc1`, the B-score entry was “inactive”.

On to `O=C(Cn1cncn1)N/N=C/c1c2ccccc2cc2ccccc12`, for which the B-score result was “inactive”.
